Where a chain is given by its changes, count along the chain named. One block for each compound: values may come before it.
Experiments:
[1] = target: T1, Med25 AcID fl-VP16(465–490) (Homo sapiens, UniProt Q71SY5); format: binding
T1 sequence (Q71SY5 389-543 limits assumed): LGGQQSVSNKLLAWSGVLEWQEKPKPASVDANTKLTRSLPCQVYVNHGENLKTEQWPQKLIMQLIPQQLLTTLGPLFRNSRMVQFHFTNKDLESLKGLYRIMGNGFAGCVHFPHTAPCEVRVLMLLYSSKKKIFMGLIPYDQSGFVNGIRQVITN

IBiD ACTR = IBiD ACTR (Homo sapiens, UniProt Q92793); format: binding
Med25 AcID [2] = target: T2, Med25 AcID (Homo sapiens, UniProt Q71SY5); test: Mass spectrometry; format: binding; settings: mass spectrometry
T2 sequence (Q71SY5 389-543 limits assumed): T1 sequence (Q71SY5 389-543 limits assumed)

Med25 AcID [3] = target: T3, Med25 AcID (Homo sapiens, UniProt Q71SY5, K519R); test: Mass spectrometry; format: binding; settings: Med25 K519R mutant
T3 sequence (Q71SY5 394-543 K519R): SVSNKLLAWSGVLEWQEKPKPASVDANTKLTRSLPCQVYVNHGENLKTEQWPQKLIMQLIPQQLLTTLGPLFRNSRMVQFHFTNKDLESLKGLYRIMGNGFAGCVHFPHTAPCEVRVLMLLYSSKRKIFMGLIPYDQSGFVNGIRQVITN

Med25 AcID [4] = target: T4, Med25 AcID (Homo sapiens, UniProt Q71SY5, K520R); test: Mass spectrometry; format: binding; settings: Med25 K520R mutant
T4 sequence (Q71SY5 394-543 K520R): T3 sequence (Q71SY5 394-543 K519R) with R126K, K127R

Med25 AcID ETV5 = target: T5, Med25 AcID ETV5 (Homo sapiens, UniProt Q71SY5); test: Fluorescence polarization inhibition of Med25 AcID ETV5 interaction; settings: H1 binding surface
T5 sequence (Q71SY5 389-543 limits assumed): T1 sequence (Q71SY5 389-543 limits assumed)

Med25 ATF6α = target: T6, Med25 ATF6α (Homo sapiens, UniProt Q71SY5); test: Fluorescence polarization inhibition of Med25 ATF6α interaction; settings: H2 binding surface
T6 sequence (Q71SY5 389-543 limits assumed): T1 sequence (Q71SY5 389-543 limits assumed)

full-length Med25 = target: T7, full-length Med25 (Homo sapiens, UniProt Q71SY5); test: Cellular thermal shift assay in HeLa cell nuclear extracts; format: cell-based; settings: 25 μM NA
T7 sequence (Q71SY5 1-747): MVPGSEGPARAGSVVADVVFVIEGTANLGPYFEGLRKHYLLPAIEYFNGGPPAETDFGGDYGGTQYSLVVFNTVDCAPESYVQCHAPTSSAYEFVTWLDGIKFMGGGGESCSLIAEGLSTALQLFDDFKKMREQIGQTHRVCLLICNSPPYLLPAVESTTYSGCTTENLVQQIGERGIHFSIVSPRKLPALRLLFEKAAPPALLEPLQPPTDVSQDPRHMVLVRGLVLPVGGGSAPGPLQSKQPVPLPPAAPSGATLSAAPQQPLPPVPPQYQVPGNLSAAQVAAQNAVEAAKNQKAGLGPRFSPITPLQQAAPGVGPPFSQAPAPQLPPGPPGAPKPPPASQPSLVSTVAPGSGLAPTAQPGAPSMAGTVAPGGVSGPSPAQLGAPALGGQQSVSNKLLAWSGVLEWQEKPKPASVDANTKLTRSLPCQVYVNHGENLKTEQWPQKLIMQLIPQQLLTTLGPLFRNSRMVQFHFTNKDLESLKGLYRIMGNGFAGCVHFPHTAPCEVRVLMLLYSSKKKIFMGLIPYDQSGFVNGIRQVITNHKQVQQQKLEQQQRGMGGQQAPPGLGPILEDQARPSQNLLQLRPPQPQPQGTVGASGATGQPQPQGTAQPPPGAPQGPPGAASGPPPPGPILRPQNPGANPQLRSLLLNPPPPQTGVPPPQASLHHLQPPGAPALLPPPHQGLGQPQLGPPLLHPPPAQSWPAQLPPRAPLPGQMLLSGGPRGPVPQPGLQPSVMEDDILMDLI
In short: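 HeLa cell nuclear extracts were dosed with 25 μM test compound or an equivalent amount of DMSO vehicle. Samples were then heated across a range of temperatures to assess thermal stabilization of Med25.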

Med25 ETV5 complex [5] = target: T8, Med25 ETV5 complex (Homo sapiens, UniProt Q71SY5); test: Co-immunoprecipitation of ETV5 with Med25 in HeLa cells; format: cell-based; settings: 25 μM NA
T8 sequence (Q71SY5 1-747): T7 sequence (Q71SY5 1-747)

MDA-MB-231 cells = test: Isobologram synergy with lapatinib, cell viability assay; format: cell-based; settings: fixed dose ratios, 2 days, MTT
MMP2 transcript = test: qPCR analysis of MMP2 transcript levels in VARI068 cells; format: cell-based; settings: normalized to RPL19
In short: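 Test compound- or vehicle-treated cells were assayed by qPCR for MMP2 transcript, normalized to reference gene RPL19. Runs were technical triplicates in biological duplicate and averaged.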

Med25 ETV5 complex [6] = target: T8, Med25 ETV5 complex; test: Co-immunoprecipitation of ETV5 with Med25 in VARI068 cells; format: cell-based
In short: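 Cells were treated with test compound. ETV5 was co-immunoprecipitated with Med25 and detected by Western blot.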

Structure (SMILES): Cc1cc(O)c(C=O)c2c1C(=O)Oc1c(C)c(O)c3c(c1O2)C(O)OC3=O (centres unmarked) [NA, norstictic acid]
time at which significant inhibition was observed ([1]; time-course experiment): 5 min
IC50 (IBiD ACTR): > 250 µM
covalent adduct formation with Med25 AcID (Med25 AcID [2]): concentration-dependent covalent adduct(s)
reduction in mass abundance of the +1 covalent adduct (Med25 AcID [3]): 53%
reduction in mass abundance of the NA covalent adduct (Med25 AcID [4]): 22%
inhibition of Med25 PPI with ETV5 (Med25 AcID ETV5): inhibits
inhibition of Med25 PPI with ATF6α (Med25 ATF6α): inhibits
thermal stabilization of endogenous Med25 (full-length Med25): stabilizes endogenous Med25 protein
formation of Med25 ETV5 complex (Med25 ETV5 complex [5]): blocks the formation of the Med25 ETV5 complex
synergy with lapatinib (MDA-MB-231 cells): strong synergy was observed
MMP2 transcript levels relative to vehicle (MMP2 transcript): substantial downregulation of MMP2
formation of Med25 ETV5 complex (Med25 ETV5 complex [6]): blocks the Med25 ETV5 complex

Structure (SMILES): COc1cc(C)c(C(=O)Oc2cc(C)c(C(=O)O)c(O)c2C)c(O)c1C=O [baeomycesic acid]
covalent adduct formation with Med25 AcID (Med25 AcID [2]): covalent adducts with Med25 were observed

More lines, now with the values ahead:

IC50 [1]: 3.9 ± 0.3 µM
Structure (SMILES): COc1cc(C(=O)O)c2c(c1C)OC(=O)c1c(C)cc(O)c(C=O)c1O2 [PA, psoromic acid]

IC50 [1]: > 250 µM
Structure (SMILES): COc1cc(C)c2c(c1C=O)Oc1c(c(C)c(O)c3c1C(O)OC3=O)OC2=O (centres unmarked) [Stictic acid]

impact on binding of activators to Med25 AcID [1]: does not impact binding of activators
covalent adduct formation with Med25 AcID (Med25 AcID [2]): efficiently labels Med25 AcID
Structure (SMILES): O=Cc1ccccc1O [salicylaldehyde]

— article PMC8717358 (Journal of the American Chemical Society, 2021)
